Source: PubChem BioAssay
Only some compounds are listed: those with a hit (about 2.5% of all), similar ones and a draw of the others.
SENP8 block-1: blocks the human protease SENP8; Q96LD8; purified SENP8, Z-RLRGG-aminoluciferin cleavage, luminescence; inhibition, % at 10 µM; 330,000 tested, 1.2% active; AID 2540; in the data active = inhibition above about 50%
Target sequence (Q96LD8 whole entry, looked up): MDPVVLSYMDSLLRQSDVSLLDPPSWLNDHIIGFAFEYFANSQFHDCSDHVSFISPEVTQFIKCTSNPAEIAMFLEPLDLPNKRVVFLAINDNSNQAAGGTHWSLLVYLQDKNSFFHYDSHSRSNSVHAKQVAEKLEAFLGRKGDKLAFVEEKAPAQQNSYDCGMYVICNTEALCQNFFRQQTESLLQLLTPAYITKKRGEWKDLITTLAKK
SENP8 block-2: SENP8 (human) protease inhibition | recombinant SENP8, Nedd8 substrate fluorescence | inhibition, % at 20 µM | 360,000 tested, 0.64% active | AID 602440; in the data active = inhibition mostly above about 40%, no sharp cut-off; inactive = mostly below about 27%
SENP7 inh: blocks the human protease SENP7 | 330,000 tested, 1.5% active | recombinant SENP7, Z-RLRGG-aminoluciferin luminescence, 40 min | inhibition, % at 5 µM | Q9BQF6 | AID 434973;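 active = inhibition above about 50% at the single test dose, limit read from the data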;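 note: plate controls were DMSO with enzyme for no effect and no enzyme buffer wells for full effect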
SENP1 FRET inh: inhibitors of human SENP1 SUMO protease catalytic domain; recombinant SENP1 catalytic domain, CyPet-SUMO1-YPet FRET cleavage; Q9P0U3; inhibition, % at 10 µM; AID 624204; 360,000 tested, 0.21% active;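 active = inhibition at least 30% at 10 µM, raw YFP signal under a set limit, fluorescence ratio 0.5 to 1.5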;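 note: 0% = enzyme with DMSO and 100% = no enzyme wells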
Target sequence (Q9P0U3 419-644 limits assumed): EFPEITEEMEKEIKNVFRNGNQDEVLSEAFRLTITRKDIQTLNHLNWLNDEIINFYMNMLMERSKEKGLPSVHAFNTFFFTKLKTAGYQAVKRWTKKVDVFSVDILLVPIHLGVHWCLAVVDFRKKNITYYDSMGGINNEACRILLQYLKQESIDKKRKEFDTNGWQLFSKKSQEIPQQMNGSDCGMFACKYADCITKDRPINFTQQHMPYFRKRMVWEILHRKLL
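Material: hSENP1 catalytic domain, recombinant; medium: Tris pH 8 with BME, BSA, NP40 and catalase; compound: single concentration of 10 µM compound, 0.5% DMSO final; technique: FRET read of cyan and yellow fluorescence; timing: 50 min enzyme reaction, room temperature, light-protected; reagent: SFCypet-SUMO1-SFYpet substrate at 25 nM; control set: no-enzyme low, enzyme-DMSO high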
SENP6 inh: blocks the human protease SENP6; inhibition, % at 10 µM; Q9GZR1; Recombinant SENP6 catalytic domain, aminoluciferin luminescence; 330,000 tested, 1.8% active; AID 2599;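 active = inhibition above about 50% at the single tested dose, limit read from the data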;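 note: plate controls were DMSO wells with enzyme for no effect and DMSO wells lacking enzyme for full effect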
SENP8 confirm: confirmation of human SENP8 protease inhibitors; inhibition, % at 12.5 µM; Recombinant SENP8, Z-RLRGG-aminoluciferin luminescence, 60 min; shares compounds with SENP7 inh; 6,200 tested, 40% active; AID 488912;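 active = mean inhibition across replicates above about 50%, limit read from the data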
SENP6 conf: confirmation of human SENP6 protease inhibitors. shares compounds with SENP7 inh. recombinant SENP6, Z-RLRGG-aminoluciferin luminescence. inhibition, % at 12.5 µM. 6,200 tested, 58% active
SENP7 confirm: confirmation of human SENP7 protease inhibitors; shares compounds with SENP7 inh; recombinant SENP7, Z-RLRGG-aminoluciferin luminescence, 40 min; inhibition, % at 12.5 µM; 6,200 tested, 69% active
Casp3 SENP sel: inhibits human caspase-3 in SENP selectivity test; shares compounds with SENP7 inh; purified caspase-3, Z-DEVD-aminoluciferin luminescence, 60 min; inhibition, % at 12.5 µM; 6,200 tested, 60% active; AID 488918;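 active = mean inhibition above about 50%, limit read from the data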;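 note: plate controls were enzyme with DMSO for no effect and wells without caspase-3 for full effect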
SENP luc ctr: interferes with luciferase luminescence in SENP counter-screen; shares compounds with SENP7 inh; Pre-incubated SENP8/Z-RLRGG-aminoluciferin, luciferase luminescence interference; inhibition, % at 12.5 µM; 6,200 tested, 39% active; AID 488919;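 active = mean inhibition above about 50% when retested at one dose, limit read from the data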;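 note: plate controls were DMSO wells with completed reaction for no effect and substrate without enzyme for full effect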
The depositor's hits bear a star; i = inactive; x = no result given.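 Rule for the calls, unless noted: active = mean inhibition above about 50% in the one-dose retest (limit read from the data); inactive = the rest.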

SMILES	SENP8 block-1	SENP8 block-2	SENP7 inh	SENP1 FRET inh	SENP6 inh	SENP8 confirm	SENP6 conf	SENP7 confirm	Casp3 SENP sel	SENP luc ctr
COC(=O)c1ccnc(SCC(=O)c2ccccc2)c1	53*	2	70*	0	74*	60*	55*	82*	74*	64*
O=C(Nc1sc2c(c1C(=O)O)CCCCC2)c1ccccc1F	94*	-87	86*	1	96*	97*	98*	102*	95*	80*
COC(=O)c1ccc(CSc2nc3c(c(=O)[nH]2)CCC3)cc1	x	4	x	2	x	x	x	x	x	x
COCCCNC(=O)COC(=O)c1ccc(-c2nc3ccccc3s2)s1	82*	-433	86*	-1	86*	61*	66*	91*	78*	59*
Cn1c(SCC(=O)NNC(=O)c2ccccc2Br)nnc1C(F)(F)F	1	11	-7	1	11	x	x	x	x	x
O=C(Nc1ccnn1C1CCN(Cc2cccc(OCCO)c2)CC1)C1CC1	-13	4	-11	-1	-9	x	x	x	x	x
O=C(Nc1ccc(Cl)cc1)C1=Cc2ccccc2OC1	45	-19	45	-2	66*	53*	62*	87*	35	34
O=C(O)c1ccc(/C=N/N2CCN(c3ccccc3)CC2)cc1	62*	17	72*	3	62*	7	12	16	6	8
O=C(O)c1ccnc(SCC(=O)c2ccccc2)c1	10	0	26	0	61*	0	-3	26	48	23
CC(C)c1cc(=O)[nH]c(N2CCN(Cc3ccc4c(c3)OCO4)CC2)n1	-7	5	7	2	-13	x	x	x	x	x
Oc1c(N=Nc2ccc(F)cc2)ccc2ccccc12	86*	42*	99*	12	82*	38	45	21	78*	12
O=C(Nc1cccc(O)c1)c1cc(-c2ccco2)on1	84*	6	-1	-3	92*	90*	91*	98*	90*	90*
N#C/C(=C(/O)COc1ccccc1)c1nc2ccccc2s1	29	5	-1	2	1	x	x	x	x	x
Cc1sc2nc(-c3cccs3)oc(=O)c2c1C	35	-35	51*	-26	15	39	36	60*	32	50
CCCCNc1c(-c2cccc(SC3CCCCC3)c2)nc2ccc(Cl)cn12	-3	-484	-5	-60	-11	x	x	x	x	x
COc1ccc(-c2nc3ccccc3s2)cc1O	95*	i	100*	-3	97*	98*	99*	102*	96*	98*
CCOC(=O)C1=NN(C(=O)c2ccc(OC)cc2)C(O)(c2ccc(Cl)cc2)C1 (centres undefined)	-3	13	-9	20	-5	x	x	x	x	x
O=C(Nc1ccnn1C1CCN(C2CCOCC2)CC1)c1cccc(F)c1	6	6	-1	1	-2	x	x	x	x	x
CC(C)N(C)c1ncnc2c1ncn2[C@H]1CN(Cc2cccs2)C[C@@H](CO)O1	x	10	x	0	x	x	x	x	x	x
O=C(Nc1ccc(N2CCN(C(=O)c3ccc(Cl)cc3)CC2)cc1)c1ccc2c(c1)OCCO2	-9	8	0	1	-11	x	x	x	x	x
COc1ccc2nc(NC(=O)c3cccc(OCc4c(C)noc4C)c3)sc2c1	33	-280	47	-2	60*	-2	5	71*	24	4
C/C(=N/OCO/N=C(/C)c1ccc(F)cc1)c1ccc(F)cc1	4	22	1	3	4	x	x	x	x	x
CC1=C(C(=O)N2CCOCC2)CC(CC(=O)NCc2ccco2)C(=O)N1Cc1ccc(C(C)(C)C)cc1 (centres undefined)	x	10	x	1	x	x	x	x	x	x
Oc1[nH]c2ccccc2c1N=Nc1ccc(F)cc1	69*	23	89*	-8	78*	-18	64*	67*	26	-6
CCOCCn1cnc2sc(C(=O)Nc3nc(C)c(C(=O)OCC)s3)c(C)c2c1=O	79*	x	83*	x	53*	10	5	10	3	4
SMILES	SENP8 block-1	SENP8 block-2	SENP7 inh	SENP1 FRET inh	SENP6 inh	SENP8 confirm	SENP6 conf	SENP7 confirm	Casp3 SENP sel	SENP luc ctr
CCCCNc1c(-c2ccc(SC3CCCCC3)cc2)nc2ccccn12	63*	i	30	-28	83*	-22	7	13	17	3
O=C(NCCCN1CCCCC1)C1CCC(CNS(=O)(=O)c2cccc3nsnc23)CC1 (centres undefined)	-2	21	9	4	0	x	x	x	x	x
N/C(=N\OC(=O)/C=C/c1ccccc1Cl)c1ccccn1	86*	-12	89*	-1	95*	91*	90*	100*	85*	88*
CCOC(=O)c1cccc(NC(=O)CSc2nnc(-c3ccncc3)n2CCCOC)c1	-8	-1	99*	0	-20	-12	-5	-5	2	3
Cc1ccc(C)c(S(=O)(=O)/N=C2\C=C(NS(=O)(=O)c3ccccc3)C(=O)c3ccccc32)c1	36	73*	11	1	55*	2	29	-2	6	1
CC(=O)Nc1cccc(NC(=S)Nc2cccc3ccccc23)c1	24	-467	22	-22	45	x	x	x	x	x
O=C1c2ccccc2C(=O)N1CCSc1ccccc1	8	20	41	4	60*	26	25	72*	50	48
O=[N+]([O-])c1ccccc1N=Nc1ccc(O)cc1	15	34	2	2	33	x	x	x	x	x
Cc1c(/C=N/Nc2ccc(F)cc2)c(O)n(C)c(=O)c1C#N	18	-8	9	-8	13	x	x	x	x	x
Cc1cc(NS(=O)(=O)c2ccc(NC(=O)NC3CCCCC3)cc2)no1	-3	12	3	-6	26	x	x	x	x	x
COCCOC(=O)c1c(C)oc2ccc(NS(=O)(=O)c3cccs3)cc12	3	4	3	0	3	x	x	x	x	x
N/C(=N\OC(=O)c1ccccc1Cl)c1cccc([N+](=O)[O-])c1	67*	15	90*	1	75*	59*	60*	91*	59*	81*
O=C1Nc2ccccc2N=C(c2ccccc2)C1N(C(=O)c1ccnc2ccccc12)c1ccccc1 (centres undefined)	x	-69	x	3	x	x	x	x	x	x
COc1ccc(N/C=C2\CCc3ccccc3C2=O)cc1	96*	-228	32	-36	97*	36	101*	104*	99*	70*
O=C(Nc1ccc2ccccc2n1)c1ccccc1	87*	19	93*	0	88*	85*	85*	98*	89*	89*
COc1ccccc1N1CCN(C(=O)C2=CC=CN3CCS(=O)(=O)N=C23)CC1	-6	-8	7	0	-3	x	x	x	x	x
